# Active and inactive are the calls of the source.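 Rule for the calls, unless noted: active = calcium signal cut by more than 3 SD below the full-agonist control yet still positive, in both repeats and the earlier primary screen; inactive = the rest.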
# Target: Short transient receptor potential channel 4 (Mus musculus) (UniProt Q9QUQ5)
# Assay: blockers of DAMGO-evoked TRPC4 calcium flux – cell-based, Fluo4, HEK293 TRPC4beta/mu-opioid, confirmation (AID 2636)
# Conditions: at 10 µM; stronger effect = higher value
# How it was run: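 Timing: Dye 45 min at room temperature, compound 110 s, submaximal DAMGO 110 s | Assay system: HEK293 stable line with TRPC4beta plus mu-opioid receptor | Repeats: Two replicates | Technique: Fluo4 calcium flux fluorescence, kinetic read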
# Chain of Short transient receptor potential channel 4 (Mus musculus) (Q9QUQ5 whole entry, looked up): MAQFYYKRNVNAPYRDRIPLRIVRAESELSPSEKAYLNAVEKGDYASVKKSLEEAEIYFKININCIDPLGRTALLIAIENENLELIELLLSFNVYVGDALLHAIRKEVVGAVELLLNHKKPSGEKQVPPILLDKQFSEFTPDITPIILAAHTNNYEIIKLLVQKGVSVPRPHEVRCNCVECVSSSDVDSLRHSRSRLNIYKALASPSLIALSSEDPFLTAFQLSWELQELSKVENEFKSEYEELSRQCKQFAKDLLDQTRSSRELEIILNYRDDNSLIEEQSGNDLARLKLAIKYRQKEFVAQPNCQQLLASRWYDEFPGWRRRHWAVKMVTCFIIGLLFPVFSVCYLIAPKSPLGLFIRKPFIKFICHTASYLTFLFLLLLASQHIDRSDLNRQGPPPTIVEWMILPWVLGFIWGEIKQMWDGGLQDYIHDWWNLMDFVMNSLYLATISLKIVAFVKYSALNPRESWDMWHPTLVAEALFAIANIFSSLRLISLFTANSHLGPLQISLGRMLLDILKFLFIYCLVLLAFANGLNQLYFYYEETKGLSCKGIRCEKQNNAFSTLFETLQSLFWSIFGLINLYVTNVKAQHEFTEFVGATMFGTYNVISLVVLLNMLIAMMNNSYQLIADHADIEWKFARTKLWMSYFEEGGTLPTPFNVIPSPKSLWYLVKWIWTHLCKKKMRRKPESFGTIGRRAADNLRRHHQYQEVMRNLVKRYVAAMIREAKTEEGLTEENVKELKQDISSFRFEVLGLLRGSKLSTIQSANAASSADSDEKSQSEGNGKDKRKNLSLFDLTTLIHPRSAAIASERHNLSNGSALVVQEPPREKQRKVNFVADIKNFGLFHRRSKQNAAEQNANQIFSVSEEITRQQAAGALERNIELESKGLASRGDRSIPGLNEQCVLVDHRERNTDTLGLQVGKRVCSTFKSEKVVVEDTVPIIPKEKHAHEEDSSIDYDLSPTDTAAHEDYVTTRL
Compound,outcome,inhibition
CCN1CCN(c2ccc(S(=O)(=O)N3CCCCC3)cc2NC(=O)c2cccc(OC(F)F)c2)CC1,inactive,
Fc1ccc(CN2C3=NCCCN3c3ccccc32)cc1,inactive,
COc1ccc(-n2cc(CNCc3cnc4ccccn34)c(-c3cccc(F)c3)n2)cc1,inactive,
N=c1c(C(=O)NCc2ccc(F)cc2)cc2c(=O)n3ccccc3nc2n1Cc1ccco1,inactive,
O=C1CC2(CCN(S(=O)(=O)c3ccccc3F)CC2)Oc2ccccc21,inactive,
O=C1Cc2ccccc2Sc2c(OCCN3CCCCC3)cccc21,inactive,
C/C(CC(=O)NCc1ccc(Cl)cc1)=N\NC(=O)COc1ccc(C)cc1Br,inactive,
CCCCNc1c(-c2ccc(SC(C)CC)c(OC)c2)nc2ccc(C)cn12 (stereo not drawn),inactive,
CCOC(=O)C1NN=C(C(=O)c2ccccc2)C1c1ccc(Cl)cc1 (stereo not drawn),inactive,
O=[N+]([O-])c1ccc(N2CCN(CCOc3nonc3-c3ccccc3)CC2)c(Cl)c1,inactive,
COc1ccc(-c2cc(C(=O)N3CC(C)CC(C)C3)c3ccccc3n2)cc1 (stereo not drawn),inactive,
COC(=O)c1cc(N2CCN(C)CC2)nc2ccccc12,inactive,
COc1cc(C2c3c(-c4ccccc4)n[nH]c3C(=O)N2c2ccccc2)ccc1O (stereo not drawn),inactive,
O=C(c1ccccc1)c1coc2ccc(O)c(CN3CCOCC3)c12,inactive,
CN(C)S(=O)(=O)c1cccc(COC(=O)c2ccc(Cl)cc2O)c1,inactive,
CCOC(=O)C1=C(C)N(c2ccccc2)C(=O)NC1c1cccc([N+](=O)[O-])c1 (stereo not drawn),inactive,
Cc1cc(=O)oc2cc(NC(=S)NCc3ccccn3)ccc12,inactive,
Cc1nnc(Sc2cc(NCCCO)c([N+](=O)[O-])c3nonc23)s1,,84% (active)
CCOC(=O)C1=NNC(C(=O)c2ccc(Cl)cc2)C1c1ccc(OC)cc1 (stereo not drawn),inactive,
CN1CCN(NC(=O)Nc2cc(Cl)cc(Cl)c2)CC1,inactive,

Compound,outcome,inhibition
Cc1ccc(C[n+]2cccc(-c3ccccc3)c2)c(C)c1,inactive,
Cc1ccc(C(=O)C[n+]2cccc3cc(C)ccc32)cc1,inactive,
COc1ccc(OC)c(NC(=O)COC(=O)Cc2ccc(-c3ccccc3)cc2)c1,inactive,
CC(C)c1ccc(C(C)NCCS(=O)(=O)c2ccc(Br)cc2)cc1 (stereo not drawn),inactive,
Cc1ccc(C)c(N(CC(=O)NC2CCCC2)C(=O)c2csnn2)c1,inactive,
Cc1ccc(-n2c(N)cc(=O)nc2SCC(=O)N2CCN(c3ccccc3)CC2)cc1,inactive,
N=c1c(C(=O)NCC2CCCO2)cc2c(=O)n3ccccc3nc2n1Cc1ccc(Cl)cc1 (stereo not drawn),inactive,
CN(CCNC(=O)c1ccc(/C=N/O)nc1)Cc1ccccc1,inactive,
CCOC(=O)C1=C(CNCCc2ccc(Cl)cc2)NC(=O)NC1c1cccc([N+](=O)[O-])c1 (stereo not drawn),inactive,
O=C(NCC(c1ccco1)N1CCc2ccccc2C1)c1ccc(F)cc1 (stereo not drawn),inactive,
CCCc1c(-c2ccc(O)cc2)nn(-c2ccc(O)cc2)c1-c1ccc(O)cc1,inactive,
Cc1ccc(-c2c(C(=O)N/N=C/c3ccc(OC(C)C)cc3)nnn2-c2nonc2N)cc1,inactive,
CCOC(=O)CSc1nc2ccccc2c(=O)n1C1CCCC1,inactive,
CCN1C(=O)/C(=C/C=C2\N(CC)c3cc(S(=O)(=O)N(C)C)ccc3N2c2ccccc2)SC1=S,inactive,
CCCCn1c(N)c(N(CCOC)C(=O)c2ccc(-c3ccc(C(C)=O)cc3)o2)c(=O)[nH]c1=O,inactive,
CC(C)CN(C(=O)C1CC1)c1c(N)n(Cc2ccccc2)c(=O)[nH]c1=O,inactive,
CCOC(=O)CC(NS(=O)(=O)c1ccc(OC)c(C)c1)c1cccc([N+](=O)[O-])c1 (stereo not drawn),inactive,
Clc1ccc2nc(CN3CCCc4ccccc43)cn2c1,inactive,
Cc1cc(Cl)ccc1OC(C)C(=O)Nc1ccccc1N1CCOCC1 (stereo not drawn),inactive,

# Target: Short transient receptor potential channel 4 (Mus musculus) (UniProt Q9QUQ5)
# Assay: blockers of DAMGO-evoked TRPC4 calcium flux – cell-based, second round, Fluo4, HEK293 TRPC4beta/mu-opioid, 1 µM, confirmation (AID 2637;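 active = calcium signal ratio cut to more than 3 SD under the fully stimulated control mean yet still positive, in both repeats and the primary screen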)
# Conditions: at 1 µM; stronger effect = higher value
# How it was run: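 System: HEK293 stable line co-expressing TRPC4beta and mu-opioid receptor; Repeats: duplicates; Benchmarks: ECmax and compound-free wells; Timing: Fluo4 loading 45 min, compound exposure 110 s; Dosing: one dose, 1 µM final; Also added: DAMGO, submaximal then ECmax; Signal: Fluo4 calcium fluorescence, kinetic real-time read after baseline.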
row,Compound,outcome
1,CCN1CCN(c2ccc(S(=O)(=O)N3CCCCC3)cc2NC(=O)c2cccc(OC(F)F)c2)CC1,inactive
2,Fc1ccc(CN2C3=NCCCN3c3ccccc32)cc1,inactive
3,COc1ccc(-n2cc(CNCc3cnc4ccccn34)c(-c3cccc(F)c3)n2)cc1,inactive
4,N=c1c(C(=O)NCc2ccc(F)cc2)cc2c(=O)n3ccccc3nc2n1Cc1ccco1,inactive
5,O=C1CC2(CCN(S(=O)(=O)c3ccccc3F)CC2)Oc2ccccc21,inactive
6,O=C1Cc2ccccc2Sc2c(OCCN3CCCCC3)cccc21,inactive
7,C/C(CC(=O)NCc1ccc(Cl)cc1)=N\NC(=O)COc1ccc(C)cc1Br,inactive
8,CCCCNc1c(-c2ccc(SC(C)CC)c(OC)c2)nc2ccc(C)cn12 (stereo not drawn),inactive
9,CCOC(=O)C1NN=C(C(=O)c2ccccc2)C1c1ccc(Cl)cc1 (stereo not drawn),inactive
10,O=[N+]([O-])c1ccc(N2CCN(CCOc3nonc3-c3ccccc3)CC2)c(Cl)c1,inactive
11,COc1ccc(-c2cc(C(=O)N3CC(C)CC(C)C3)c3ccccc3n2)cc1 (stereo not drawn),inactive
12,COC(=O)c1cc(N2CCN(C)CC2)nc2ccccc12,inactive
13,COc1cc(C2c3c(-c4ccccc4)n[nH]c3C(=O)N2c2ccccc2)ccc1O (stereo not drawn),inactive
14,O=C(c1ccccc1)c1coc2ccc(O)c(CN3CCOCC3)c12,inactive
15,CN(C)S(=O)(=O)c1cccc(COC(=O)c2ccc(Cl)cc2O)c1,inactive
16,CCOC(=O)C1=C(C)N(c2ccccc2)C(=O)NC1c1cccc([N+](=O)[O-])c1 (stereo not drawn),inactive
17,Cc1cc(=O)oc2cc(NC(=S)NCc3ccccn3)ccc12,inactive
18,Cc1nnc(Sc2cc(NCCCO)c([N+](=O)[O-])c3nonc23)s1,inactive
19,CCOC(=O)C1=NNC(C(=O)c2ccc(Cl)cc2)C1c1ccc(OC)cc1 (stereo not drawn),inactive
20,CN1CCN(NC(=O)Nc2cc(Cl)cc(Cl)c2)CC1,inactive

row,Compound,outcome
1,Cc1ccc(C[n+]2cccc(-c3ccccc3)c2)c(C)c1,inactive
2,Cc1ccc(C(=O)C[n+]2cccc3cc(C)ccc32)cc1,inactive
3,COc1ccc(OC)c(NC(=O)COC(=O)Cc2ccc(-c3ccccc3)cc2)c1,inactive
4,CC(C)c1ccc(C(C)NCCS(=O)(=O)c2ccc(Br)cc2)cc1 (stereo not drawn),inactive
5,Cc1ccc(C)c(N(CC(=O)NC2CCCC2)C(=O)c2csnn2)c1,inactive
6,Cc1ccc(-n2c(N)cc(=O)nc2SCC(=O)N2CCN(c3ccccc3)CC2)cc1,inactive
7,N=c1c(C(=O)NCC2CCCO2)cc2c(=O)n3ccccc3nc2n1Cc1ccc(Cl)cc1 (stereo not drawn),inactive
8,CN(CCNC(=O)c1ccc(/C=N/O)nc1)Cc1ccccc1,inactive
9,CCOC(=O)C1=C(CNCCc2ccc(Cl)cc2)NC(=O)NC1c1cccc([N+](=O)[O-])c1 (stereo not drawn),inactive
10,O=C(NCC(c1ccco1)N1CCc2ccccc2C1)c1ccc(F)cc1 (stereo not drawn),inactive
11,CCCc1c(-c2ccc(O)cc2)nn(-c2ccc(O)cc2)c1-c1ccc(O)cc1,inactive
12,Cc1ccc(-c2c(C(=O)N/N=C/c3ccc(OC(C)C)cc3)nnn2-c2nonc2N)cc1,inactive
13,CCOC(=O)CSc1nc2ccccc2c(=O)n1C1CCCC1,inactive
14,CCN1C(=O)/C(=C/C=C2\N(CC)c3cc(S(=O)(=O)N(C)C)ccc3N2c2ccccc2)SC1=S,inactive
15,CCCCn1c(N)c(N(CCOC)C(=O)c2ccc(-c3ccc(C(C)=O)cc3)o2)c(=O)[nH]c1=O,inactive
16,CC(C)CN(C(=O)C1CC1)c1c(N)n(Cc2ccccc2)c(=O)[nH]c1=O,inactive
17,CCOC(=O)CC(NS(=O)(=O)c1ccc(OC)c(C)c1)c1cccc([N+](=O)[O-])c1 (stereo not drawn),inactive
18,Clc1ccc2nc(CN3CCCc4ccccc43)cn2c1,inactive
19,Cc1cc(Cl)ccc1OC(C)C(=O)Nc1ccccc1N1CCOCC1 (stereo not drawn),inactive
